The nature of series [1]: Activity at alpha7-5HT3 chimera expressed in SHEP1 cells by FLIPR assay. Type of series: functional, cell-based. The settings on record: Homo sapiens, SH-EP1. In short, it runs like this:
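Cell-based FLIPR functional assay in SH-EP1 cells expressing the α7-5HT3 chimera. Values are the average of at least five experiments for most compounds.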

Series [2] deals with Neuronal acetylcholine receptor subunit alpha-7 (Rattus norvegicus, UniProt Q05941). Put plainly: Displacement of [3H]MLA from alpha-7 nAChR in Sprague-Dawley rat brain homogenates. Type of series: tissue-based. The method, boiled down:
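Rat brain homogenate binding assay with [3H]MLA as radioligand. Values are the average of two or more experiments.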

Series [3] can be described thus: Metabolic stability in Sprague-Dawley rat liver microsomes after 1 hr. In kind it is ADME, Microsome. Conditions: read-out: Stability. The method, boiled down:
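Rat liver microsomes incubated with compound, in vitro metabolism; read-out is percent of parent remaining at 1 h.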
Background: Liver microsomes are vesicles of endoplasmic reticulum, rich in cytochrome P450 enzymes.

Series [4] concerns the target Acetylcholine receptor; alpha1/beta1/delta/gamma (Homo sapiens, UniProt P02708+P07510+P11230+Q07001). Kind of series: Inhibition of alpha-1-beta-1-gamma-delta nAChR expressed in TE671cells by FLIPR assay. In kind it is functional, cell-based, TE-671. In short, it runs like this:
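Functional FLIPR read-out in TE671 cells expressing native muscle-type α1β1γδ nAChR, cell-based; tested for agonist and antagonist activity; IC50 in µM.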

For another series, the target named is Cytochrome P450 2D6 (Homo sapiens, UniProt P10635). Kind of series: Inhibition of CYP2D6. In kind it is ADME.
Sequence of Cytochrome P450 2D6 (P10635 whole entry): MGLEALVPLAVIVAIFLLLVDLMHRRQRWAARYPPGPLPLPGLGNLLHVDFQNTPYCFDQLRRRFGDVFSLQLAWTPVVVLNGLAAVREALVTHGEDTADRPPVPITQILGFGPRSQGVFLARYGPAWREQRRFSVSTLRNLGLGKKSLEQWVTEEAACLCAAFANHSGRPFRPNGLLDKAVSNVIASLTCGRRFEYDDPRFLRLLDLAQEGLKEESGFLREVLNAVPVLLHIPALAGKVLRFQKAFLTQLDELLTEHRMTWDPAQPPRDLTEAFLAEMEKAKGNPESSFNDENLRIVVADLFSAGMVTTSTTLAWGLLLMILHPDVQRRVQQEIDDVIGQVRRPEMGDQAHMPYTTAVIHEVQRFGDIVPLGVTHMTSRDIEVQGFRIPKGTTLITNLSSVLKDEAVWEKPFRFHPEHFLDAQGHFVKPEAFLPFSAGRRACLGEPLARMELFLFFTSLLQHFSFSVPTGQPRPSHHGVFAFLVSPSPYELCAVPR
In series [5] the target is T1, hERG (Homo sapiens, UniProt Q12809). Kind of series: Inhibition of hERG expressed in HEK293 cells at 2 uM by patch clamp assay. In kind it is toxicity, cell-based. Conditions: HEK293 cells that express hERG. In short, it runs like this:
(§1)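 hERG current (IKr) in HEK cells recorded by patch clamp; compound applied at 2 and 20 µM; % block of current reported at each concentration.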
In general terms: hERG is a cardiac potassium channel; its block is linked to QT prolongation.

Series [6] has as its target Neuronal acetylcholine receptor; alpha4/beta2 (Rattus norvegicus) (UniProt P09483+P12390). Put plainly: Inhibition of [3H]cytisine binding to alpha4beta2 nAChR in rat brain homogenate at 1 uM. In kind it is tissue-based. In short, it runs like this:
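Radioligand displacement in rat brain homogenate with [³H]cytisine as the α4β2 ligand; test compound at 1 µM; value reported as % block of binding.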

Series [7] has as its target Serotonin 3 (5-HT3) receptor. Kind of series: Activity at 5HT3 receptor expressed in SHEP1 cells by FLIPR assay. In kind it is functional, cell-based, Homo sapiens. In short, it runs like this: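 Cell-based FLIPR functional assay in SH-EP1 cells expressing 5-HT3.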
A short description of series [8]: Half life in Sprague-Dawley rat liver microsome. Type of series: ADME. Conditions: liver microsomes.
A short description of series [9]: Half life in human liver microsome. Type of series: ADME. Conditions: liver microsomes.
For series [10], the target named is Serotonin 3 (5-HT3) receptor. Put plainly: Binding affinity to 5HT3 receptor. In kind it is protein-complex assay, Homo sapiens.
For series [11], the target named is Neuronal acetylcholine receptor; alpha3/beta4 (Homo sapiens, UniProt P30926+P32297). Kind of series: Inhibition of alpha-3-beta-4 nAChR expressed in SHSY5Y cells by FLIPR assay. In kind it is functional, cell-based, SH-SY5Y. The method, boiled down: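 FLIPR cell-based functional assay in SH-SY5Y cells, which carry α3β4-containing ganglion-type nAChRs; tested for agonist and antagonist activity; IC50 in µM.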
Sequence of Neuronal acetylcholine receptor; alpha3/beta4 (P30926 whole entry): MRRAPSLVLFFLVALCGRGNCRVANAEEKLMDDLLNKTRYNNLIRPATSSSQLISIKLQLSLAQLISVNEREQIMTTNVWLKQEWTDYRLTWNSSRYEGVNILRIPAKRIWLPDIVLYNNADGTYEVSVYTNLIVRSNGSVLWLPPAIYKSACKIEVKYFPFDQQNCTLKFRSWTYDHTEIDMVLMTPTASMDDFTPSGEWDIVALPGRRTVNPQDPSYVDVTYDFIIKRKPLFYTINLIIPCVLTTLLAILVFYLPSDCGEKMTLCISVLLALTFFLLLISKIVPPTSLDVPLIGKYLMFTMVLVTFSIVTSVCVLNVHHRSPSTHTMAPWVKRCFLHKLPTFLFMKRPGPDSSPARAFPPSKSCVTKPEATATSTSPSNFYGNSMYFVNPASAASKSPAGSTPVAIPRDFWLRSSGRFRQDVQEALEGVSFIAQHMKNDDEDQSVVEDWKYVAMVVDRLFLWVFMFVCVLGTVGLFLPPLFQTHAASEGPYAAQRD
Sequence of Neuronal acetylcholine receptor; alpha3/beta4 (P32297 whole entry): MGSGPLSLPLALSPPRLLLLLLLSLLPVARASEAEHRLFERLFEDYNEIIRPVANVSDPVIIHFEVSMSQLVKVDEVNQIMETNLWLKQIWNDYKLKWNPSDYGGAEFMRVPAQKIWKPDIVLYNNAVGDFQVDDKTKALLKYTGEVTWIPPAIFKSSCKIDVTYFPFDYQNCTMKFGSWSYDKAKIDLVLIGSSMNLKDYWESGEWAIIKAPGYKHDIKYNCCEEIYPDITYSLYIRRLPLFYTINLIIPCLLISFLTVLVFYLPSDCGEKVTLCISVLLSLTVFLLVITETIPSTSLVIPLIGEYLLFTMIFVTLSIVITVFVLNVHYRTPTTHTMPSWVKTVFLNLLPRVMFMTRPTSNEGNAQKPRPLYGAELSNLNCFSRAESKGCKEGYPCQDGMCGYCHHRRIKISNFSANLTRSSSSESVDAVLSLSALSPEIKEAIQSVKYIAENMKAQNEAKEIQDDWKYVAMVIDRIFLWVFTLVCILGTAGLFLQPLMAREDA

The nature of series [12]: Clearance in rat constant infusion model. Type of series: ADME, organism-based. Conditions: in vivo, iv. In short, it runs like this: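 Clearance determined in a rat constant infusion model.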
Series [13] deals with T1, hERG. Put plainly: Inhibition of hERG expressed in HEK293 cells at 20 uM by patch clamp assay. Type of series: toxicity, cell-based. The settings on record: HEK293 cells that express hERG. In short, it runs like this:
as §1

The nature of series [14]: Oral bioavailability in rat constant infusion model. Conditions: in vivo. Type of series: ADME, organism-based. In short, it runs like this:
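Rat clearance and oral bioavailability derived from a constant infusion model.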

Sequence of Neuronal acetylcholine receptor subunit alpha-7 (Q05941 whole entry): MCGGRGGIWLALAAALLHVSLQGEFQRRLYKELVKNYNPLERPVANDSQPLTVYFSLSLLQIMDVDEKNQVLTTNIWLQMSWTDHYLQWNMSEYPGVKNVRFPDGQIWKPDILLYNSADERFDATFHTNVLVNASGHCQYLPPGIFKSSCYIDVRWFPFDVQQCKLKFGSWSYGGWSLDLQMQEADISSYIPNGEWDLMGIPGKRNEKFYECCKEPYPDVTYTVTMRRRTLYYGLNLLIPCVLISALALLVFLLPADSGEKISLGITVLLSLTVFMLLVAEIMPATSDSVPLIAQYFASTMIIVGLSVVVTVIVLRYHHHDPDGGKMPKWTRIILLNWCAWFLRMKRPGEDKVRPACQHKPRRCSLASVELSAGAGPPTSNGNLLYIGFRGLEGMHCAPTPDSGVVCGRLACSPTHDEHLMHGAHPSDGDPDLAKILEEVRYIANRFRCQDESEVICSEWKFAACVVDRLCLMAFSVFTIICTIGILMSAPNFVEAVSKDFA
T1 sequence (Q12809 whole entry): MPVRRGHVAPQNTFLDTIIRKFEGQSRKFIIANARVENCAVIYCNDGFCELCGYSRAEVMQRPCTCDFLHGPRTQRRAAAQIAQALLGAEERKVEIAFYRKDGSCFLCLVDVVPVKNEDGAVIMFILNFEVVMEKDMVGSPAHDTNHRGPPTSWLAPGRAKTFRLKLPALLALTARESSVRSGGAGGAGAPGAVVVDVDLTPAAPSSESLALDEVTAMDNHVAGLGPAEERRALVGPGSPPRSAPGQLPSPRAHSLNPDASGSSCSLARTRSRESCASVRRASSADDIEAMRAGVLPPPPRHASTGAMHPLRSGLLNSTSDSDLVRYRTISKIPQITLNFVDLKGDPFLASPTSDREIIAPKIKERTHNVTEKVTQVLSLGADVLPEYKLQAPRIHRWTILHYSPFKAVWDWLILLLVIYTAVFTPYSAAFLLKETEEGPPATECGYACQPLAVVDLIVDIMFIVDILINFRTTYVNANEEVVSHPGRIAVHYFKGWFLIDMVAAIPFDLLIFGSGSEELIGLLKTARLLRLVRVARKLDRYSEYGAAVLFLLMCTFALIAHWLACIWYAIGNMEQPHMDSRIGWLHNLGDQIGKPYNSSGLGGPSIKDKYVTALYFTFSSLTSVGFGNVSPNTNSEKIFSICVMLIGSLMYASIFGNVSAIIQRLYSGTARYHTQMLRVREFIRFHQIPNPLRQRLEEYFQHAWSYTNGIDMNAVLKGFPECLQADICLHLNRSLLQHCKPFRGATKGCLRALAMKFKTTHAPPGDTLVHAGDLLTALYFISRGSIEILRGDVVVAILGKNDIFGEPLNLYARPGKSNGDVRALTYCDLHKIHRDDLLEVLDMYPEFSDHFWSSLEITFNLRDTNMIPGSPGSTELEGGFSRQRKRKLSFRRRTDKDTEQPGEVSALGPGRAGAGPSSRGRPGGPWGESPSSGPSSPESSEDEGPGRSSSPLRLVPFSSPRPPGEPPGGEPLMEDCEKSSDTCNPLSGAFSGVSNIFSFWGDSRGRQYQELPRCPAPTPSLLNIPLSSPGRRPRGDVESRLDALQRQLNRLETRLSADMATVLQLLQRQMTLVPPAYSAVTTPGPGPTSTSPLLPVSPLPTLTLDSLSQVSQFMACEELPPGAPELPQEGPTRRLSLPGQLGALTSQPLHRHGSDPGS

A word on the EC50: it is the concentration giving half of the maximal effect. The low end stands for a more potent agent, the high end for a less potent agent. In turn, `O=C(N[C@H]1CN2CCC1CC2)c1ccc2ccoc2n1` returned an EC50 in [1] of more than 10 µM.
Usually Ki stands for a measure of affinity in units of concentration, obtained from inhibition or displacement. Low values mean tighter binding, high ones weaker binding. `O=C(N[C@H]1CN2CCC1CC2)c1cc2occc2cn1` registered a Ki in series [2] of 0.05 µM. Besides, in series [1], a half-maximal effect (EC50) was put at 0.374 µM. Further, the remaining at 1 h in series [3] came to 40%.
As a reminder, the IC50 is the concentration needed to halve the response being measured. In general, inhibition refers to the relative decrease from the control value, in per cent. High values mean strong suppression, low ones little suppression. Broadly, the half-life is the time in which the quantity being followed falls by half. A word on the clearance: it is the rate of elimination divided by the concentration. High values mean a high capacity for elimination, low ones a low capacity for elimination. The term bioavailability denotes dose-corrected exposure relative to a reference, in per cent. Low readings indicate poor availability, high ones good availability. With `O=C(N[C@H]1CN2CCC1CC2)c1ccc(Cl)cc1` [PNU-282987], the half-inhibitory concentration (IC50) in [4] is more than 60 µM; on Cytochrome P450 2D6 it was more than 3 µM; in series [11], more than 60 µM. For the same compound, the inhibition at 2 µM against hERG [5] is 11%. This compound registered an inhibition in [6] of 14%. Besides, the Ki was determined as 4.54 µM in [7], 1.66 µM in series [10] and 0.024 µM in [2]. Moreover, the half-life in series [8] and in [9] was more than 2 h throughout. In [1], this compound yielded a concentration for a half-maximal effect (EC50) of 0.128 µM. Moreover, the remaining at 1 h in series [3] came to 96%. Moreover, the clearance in series [12] was found to be 30 mL/min/kg. At hERG [13], this compound had an inhibition at 20 µM of 57%. The compound also had a bioavailability in [14] of 74%.
As for `O=C(N[C@H]1CN2CCC1CC2)c1ccc2ccsc2c1`, the IC50 in series [4] was more than 100 µM; in [11] it was 38 µM. This compound also displayed an inhibition at 2 µM against hERG [5] of 13%. Further, the inhibition constant Ki in series [7] turned out to be 0.188 µM; in series [10], 0.174 µM; in series [2], 0.0021 µM. In addition, the midpoint of the response in [1], the EC50, lay at 0.048 µM. In addition, the remaining at 1 h in [3] was determined as 29%. On hERG [13], this compound returned an inhibition at 20 µM of 65%.
`O=C(N[C@H]1CN2CCC1CC2)c1cc2sccc2cn1` yielded an EC50 in [1] of 0.081 µM. The remaining at 1 h in series [3] was 7%.
In series [1], `O=C(N[C@H]1CN2CCC1CC2)c1cnc2occc2c1` came in with an EC50 of more than 10 µM.
On to `O=C(N[C@H]1CN2CCC1CC2)c1ccc2sccc2c1`, for which, in series [2], affinity was put at a Ki of 0.0069 µM. Further, the 50% effective concentration (EC50) in series [1] came out at 0.055 µM. In addition, the remaining at 1 h in series [3] turned out to be 6%.
Consider `O=C(N[C@H]1CN2CCC1CC2)c1ccc2occc2c1`, for which the IC50 in [4] was more than 100 µM; on Cytochrome P450 2D6, 3.6 µM; in series [11], more than 100 µM. This compound had an inhibition at 2 µM against hERG [5] of 2%. This compound showed an inhibition in series [6] of 5%. The Ki came to 0.58 µM in series [7], 0.663 µM in series [10] and 0.0016 µM in [2]. Moreover, the half-life in series [8] and in series [9] was more than 2 h in each case. The same compound had a half-maximal effective concentration (EC50) in [1] of 0.047 µM. Moreover, the remaining at 1 h in series [3] was 77%. The compound further gave a clearance in series [12] of 39 mL/min/kg. Also, 20 µM produced 33% inhibition against hERG [13]. Further, in [14], the bioavailability is 88%.
For the compound `O=C(N[C@H]1CN2CCC1CC2)c1ccc2c(c1)CCO2`, in [2], the affinity corresponds to a Ki of 0.015 µM. This compound came in with an EC50 in [1] of 0.077 µM.
In the case of `O=C(N[C@H]1CN2CCC1CC2)c1ccc2ccoc2c1`, the IC50 in series [4] is more than 100 µM; against Cytochrome P450 2D6, more than 10 µM; in series [11], 81 µM. Besides, the inhibition at 2 µM on hERG [5] stood at 2%. Besides, the Ki was 0.962 µM in [7], 0.31 µM in series [10] and 0.0125 µM in series [2]. Further, the half-life in [9] was more than 2 h. Moreover, the response in [1] was half-maximal at 0.086 µM (EC50). In series [3], the remaining at 1 h was 69%. The clearance in series [12] was 58 mL/min/kg. This compound had an inhibition at 20 µM at hERG [13] of 29%. The compound also showed a bioavailability in series [14] of 76%.
Compound `O=C(N[C@H]1CN2CCC1CC2)c1ccc2cc[nH]c2c1` showed an EC50 in series [1] of 0.1 µM. In addition, the remaining at 1 h in [3] turned out to be 14%.
The corresponding values for `O=C(N[C@H]1CN2CCC1CC2)c1cc2cc[nH]c2cn1` are 1.17 µM and 29%.
Regarding `O=C(N[C@H]1CN2CCC1CC2)c1ccc2[nH]ccc2c1`, the EC50 in [1] stood at 0.55 µM.
For `O=C(N[C@H]1CN2CCC1CC2)c1cc2ccsc2cn1`, the Ki in series [2] is 0.0063 µM. In series [1], this compound had an EC50 of 0.1 µM. For the same compound, in [3], the remaining at 1 h is 7%.
For the compound `O=C(N[C@H]1CN2CCC1CC2)c1ccc2c(c1)CCN2`, the affinity in series [2] corresponds to a Ki of 0.083 µM. Also, the concentration giving a half-maximal response (EC50) in [1] was 0.6 µM.

(Values after ChEMBL document CHEMBL1138064, “Discovery of N-[(3R)-1-azabicyclo[2.2.2]oct-3-yl]furo[2,3-c]pyridine-5-carboxamide, an agonist of the alpha7 nicotinic acetylcholine receptor, for the potential treatment of cognitive deficits in schizophrenia: synthesis and structure--activity relationship” (J Med Chem, 2006).)
